From paper PMC7496240 (Chemmedchem, 2020) come the findings set out here.

In this assay the target is T1, murine ovastacin (Mus musculus, UniProt Q6HA09).
T1 sequence (Q6HA09 86-435 limits assumed): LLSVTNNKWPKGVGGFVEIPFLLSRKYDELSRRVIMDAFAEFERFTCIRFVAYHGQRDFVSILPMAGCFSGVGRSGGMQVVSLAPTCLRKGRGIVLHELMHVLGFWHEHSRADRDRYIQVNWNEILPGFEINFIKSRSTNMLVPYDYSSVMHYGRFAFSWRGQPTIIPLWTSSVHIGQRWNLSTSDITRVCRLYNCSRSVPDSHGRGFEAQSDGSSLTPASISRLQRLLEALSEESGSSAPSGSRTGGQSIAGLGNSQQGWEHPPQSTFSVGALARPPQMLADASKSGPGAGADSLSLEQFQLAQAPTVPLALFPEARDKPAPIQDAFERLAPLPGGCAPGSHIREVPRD
Description: fluorogenic enzyme activity assay, inhibition of murine ovastacin. In kind it is biochemical. Summed up: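 Recombinant mouse ovastacin was activated with human plasmin (30 min, 10:1 molar ratio). Active enzyme was 1 nM, set by titration with murine fetuin-B. Buffer: 150 mM NaCl, 50 mM Tris·HCl pH 7.4, 0.01% Brij-35, at 37 °C; inhibitors were in DMSO. Reactions started with 25 μM Edans/Dabcyl peptide substrate (final DMSO 1.4%). Initial rates were read ≥1000 s, then proteinase K gave full-turnover calibration. Apparent Ki came from the Morrison equation; two independent experiments, in triplicate.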

For `O=C(CCN(Cc1ccc(Cl)cc1F)Cc1ccc(Cl)c(O)c1F)NO` [Compound 12], the affinity, expressed as Ki, was 0.75 ± 0.04 µM. In the case of `O=C(CCN(Cc1ccc2c(c1)OCO2)Cc1ccc(Cl)c(O)c1F)NO` [Compound 13], the Ki (commonly the dissociation constant of the complex between target and ligand, obtained from inhibition or displacement) was 0.68 ± 0.02 µM. `O=C(CCN(Cc1ccc2c(c1)OCO2)Cc1ccc(Cl)cc1F)NO` [Compound 14] returned a Ki of 1.96 ± 0.08 µM. This Ki is about 2.9-fold higher than that of the compound before.

`O=C(CCN(Cc1cccnc1)Cc1ccc2c(c1)OCO2)NO` [Compound 15]: the Ki was found to be 8.12 ± 0.34 µM. Turning to `O=C(CCN(Cc1ccncc1)Cc1ccc2c(c1)OCO2)NO` [Compound 17], the Ki was found to be 7.58 ± 0.36 µM. Then `O=C(CCN(Cc1ccncc1)Cc1ccc(Cl)c(O)c1F)NO` [Compound 18], with 8.18 ± 0.29 µM.
